Data published in ChEMBL document CHEMBL3351723, “New derivatives of lupane triterpenoids disturb breast cancer mitochondria and induce cell death” (Bioorg Med Chem, 2014).
Activity calls are given as the source filed them. The rule behind the calls is not given here.

Key:
[1] = test system: Liver microsome; assay: Effect on mitochondrial transmembrane potential in Wistar Han rat liver mitochondria energized with succinate assessed as mitochondrial transmembrane electropotential at 0.06 ug/mg of protein (reference value: 204.2 +/- 5.6 mV); type: functional
[2] = test system: Liver microsome; assay: Effect on mitochondrial transmembrane potential in Wistar Han rat liver mitochondria energized with succinate assessed as mitochondrial transmembrane electropotential at 0.667 ug/mg of protein (reference value: 204.2 +/- 5.6 mV); type: functional
[3] = test system: Liver microsome; assay: Effect on mitochondrial transmembrane potential in Wistar Han rat liver mitochondria energized with succinate assessed as ADP depolarization at 0.667 ug/mg of protein (reference value: 25.3 +/- 2.1 mV); type: functional
[4] = test system: Liver microsome; assay: Effect on mitochondrial transmembrane potential in Wistar Han rat liver mitochondria energized with succinate assessed as time duration of lag phase at 0.067 ug/mg of protein (reference value: 33.0 +/- 4.6 sec); type: functional
How it was run: (§1)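 Isolated male Wistar rat liver mitochondria (1.5 mg protein) in 125 mM sucrose, 65 mM KCl, 5 mM KH2PO4, 2.5 mM MgCl2, 5 mM HEPES pH 7.4, 30°C, with 3 μM TPP+. Compound added for 1 min, then 10 mM succinate plus 3 μM rotenone. State 3 started with ADP (83.3 nmol/mg protein). ΔΨ read with a TPP+-selective electrode and calculated by the Kamo equation without binding correction.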

[5] = test system: Liver microsome; assay: Effect on mitochondrial transmembrane potential in Wistar Han rat liver mitochondria energized with succinate assessed as time duration of lag phase at 1.333 ug/mg of protein (reference value: 33.0 +/- 4.6 sec); type: functional; how it was run: as §1
[6] = test system: MCF7; assay: Cytotoxicity against human MCF7 cells at 0.125 to 2 ug/ml after 1 to 5 days by sulforhodamine B assay; type: functional, cell-based
How it was run: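 Sulforhodamine B growth assay in high-glucose DMEM with 10% FBS. Cancer cells seeded at 1×10^4 cells/ml; compound (0.125–2 μg/ml) added 24 h after seeding and left for 1, 3 or 5 days. Cells fixed, total mass stained. Expressed as % of untreated cells at the same time point. Mean ± SEM, five independent experiments.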

[7] = test system: Hs-578T; assay: Cytotoxicity against human Hs578T cells assessed as decrease in live cells at 1 ug/ml for 24 to 48 hrs by flow cytometry; type: functional
How it was run: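 Hs578T seeded at 2.5×10^4 cells/ml, exposed to 1 μg/ml or DMSO for 24 and 48 h. Cells trypsinized and resuspended in HEPES-buffered saline with 15 mM glucose. Stained 15 min at 37°C with 1 μM ethidium homodimer and 0.1 μM calcein-AM. Green (calcein) and red (ethidium homodimer) signals read by flow cytometry. Mean ± SEM, 6 experiments.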

[8] = test system: BJ; assay: Induction of apoptosis in human BJ cells assessed as distribution of mitochondrial polarization and morphology at 0.25 ug/ml after 6 hrs by confocal microscopy; type: cell-based
How it was run: (§2)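 Cells were seeded on glass coverslips and left to attach for 24 h. They were then exposed to vehicle or 0.25 μg/ml compound for 6 h. For the last 30 min they were loaded with 100 nM TMRM in saline buffer with 15 mM glucose, and the probe was kept present during imaging. Mitochondrial polarization and morphology were imaged by fluorescence microscopy, and the TMRM fluorescence standard deviation was quantified. Four independent preparations, mean ± SEM.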

[9] = Induction of apoptosis in human MCF12A cells assessed as distribution of mitochondrial polarization and morphology at 0.25 ug/ml after 6 hrs by confocal microscopy; type: cell-based; conditions: mcf-12a; how it was run: as §2
[10] = test system: Liver microsome; assay: Effect on mitochondrial transmembrane potential in Wistar Han rat liver mitochondria energized with succinate assessed as mitochondrial transmembrane electropotential at 0.133 ug/mg of protein (reference value: 216.0 +/- 7.4 mV); type: functional
[11] = test system: Liver microsome; assay: Effect on mitochondrial transmembrane potential in Wistar Han rat liver mitochondria energized with succinate assessed as mitochondrial transmembrane electropotential at 0.333 ug/mg of protein (reference value: 216.0 +/- 7.4 mV); type: functional
[12] = test system: Liver microsome; assay: Effect on mitochondrial transmembrane potential in Wistar Han rat liver mitochondria energized with succinate assessed as ADP depolarization at 0.067 ug/mg of protein (reference value: 34.7 +/- 1.4 mV); type: functional
[13] = test system: Liver microsome; assay: Effect on mitochondrial transmembrane potential in Wistar Han rat liver mitochondria energized with succinate assessed as time duration of lag phase at 0.667 ug/mg of protein (reference value: 82.8 +/- 23.5 sec); type: functional; how it was run: as §1
[14] = test system: Liver microsome; assay: Reduction in ADP-induced mitochondrial transmembrane electropotential in Wistar Han rat liver mitochondria energized with succinate at >0.3 ug/mg of protein; type: functional
[15] = test system: Liver microsome; assay: Effect on mitochondrial transmembrane potential in Wistar Han rat liver mitochondria energized with succinate assessed as ADP depolarization at 0.333 ug/mg of protein (reference value: 34.6 +/- 1.9 mV); type: functional
[16] = test system: Liver microsome; assay: Effect on mitochondrial transmembrane potential in Wistar Han rat liver mitochondria energized with succinate assessed as time duration of lag phase at 0.067 ug/mg of protein (reference value: 46.7 +/- 3.9 sec); type: functional; how it was run: as §1
[17] = test system: Liver microsome; assay: Effect on mitochondrial transmembrane potential in Wistar Han rat liver mitochondria energized with succinate assessed as time duration of lag phase at 1.333 ug/mg of protein Rvb = 46.7 +/- 3.9 sec); type: functional; how it was run: as §1
[18] = test system: Liver microsome; assay: Effect on mitochondrial transmembrane potential in Wistar Han rat liver mitochondria energized with succinate assessed as mitochondrial transmembrane electropotential at 0.06 ug/mg of protein (reference value: 198.0 +/- 5.6 mV); type: functional
[19] = test system: Liver microsome; assay: Effect on mitochondrial transmembrane potential in Wistar Han rat liver mitochondria energized with succinate assessed as mitochondrial transmembrane electropotential at 0.133 ug/mg of protein (reference value: 198.0 +/- 5.6 mV); type: functional
[20] = test system: Liver microsome; assay: Effect on mitochondrial transmembrane potential in Wistar Han rat liver mitochondria energized with succinate assessed as mitochondrial transmembrane electropotential at 0.667 ug/mg of protein (reference value: 198.0 +/- 5.6 mV); type: functional
[21] = test system: Liver microsome; assay: Effect on mitochondrial transmembrane potential in Wistar Han rat liver mitochondria energized with succinate assessed as mitochondrial transmembrane electropotential at 1.333 ug/mg of protein (reference value: 198.0 +/- 5.6 mV); type: functional; how it was run: as §1
[22] = test system: Liver microsome; assay: Effect on mitochondrial transmembrane potential in Wistar Han rat liver mitochondria energized with succinate assessed as ADP depolarization at 0.667 ug/mg of protein (reference value: 23.9 +/- 3.3 mV); type: functional
[23] = test system: Liver microsome; assay: Effect on mitochondrial transmembrane potential in Wistar Han rat liver mitochondria energized with succinate assessed as time duration of lag phase at 0.067 ug/mg of protein (reference value: 40.5 +/- 4.5 sec); type: functional; how it was run: as §1
[24] = test system: Hs-578T; assay: Cytotoxicity against human Hs578T cells at 0.125 to 2 ug/ml incubated for 6 hrs folowed by drug wash out and fresh medium addition and measured 3 days after wash out; type: functional, cell-based
[25] = test system: Liver mitochondria (Rattus norvegicus); assay: Effect on mitochondrial transmembrane potential in Wistar Han rat liver mitochondria energized with succinate assessed as time duration of lag phase at 1.333 ug/mg of protein (reference value: 40.5 +/- 4.5 sec)

Question: For `C=C(C)[C@@H]1CC[C@]2(COC(=O)CC[n+]3ccc(N(C)C)cc3)CC[C@]3(C)[C@H](CC[C@@H]4[C@@]5(C)CC[C@H](OC(=O)CC[n+]6ccc(N(C)C)cc6)C(C)(C)[C@@H]5CC[C@]43C)[C@@H]12.[Cl-].[Cl-]`, which Activity [1] is on record?
Answer: 206 mV

Question: What about the Activity [2] of the same compound?
Answer: 205 mV

Question: What about the Activity [3] of the same compound?
Answer: 23.1 mV

Question: And the TIME [4]?
Answer: 0.009 h

Question: And the TIME [5]?
Answer: 0.00983 h

Question: What about the inhibition [6] of the same compound?
Answer: Active

Question: What about the inhibition [7] of the same compound?
Answer: Active

Question: And the Activity [8]?
Answer: Non-toxic

Question: What about the Activity [9] of the same compound?
Answer: Non-toxic

Question: For `C=C(C)[C@@H]1CC[C@]2(COC(=O)C[n+]3ccc(N(C)C)cc3)CC[C@]3(C)[C@H](CC[C@@H]4[C@@]5(C)CC[C@H](OC(=O)C[n+]6ccc(N(C)C)cc6)C(C)(C)[C@@H]5CC[C@]43C)[C@@H]12.[Cl-].[Cl-]`, which Activity [10] is on record?
Answer: 212 mV

Question: What about the Activity [11] of the same compound?
Answer: 208 mV

Question: What about the Activity [12] of the same compound?
Answer: 28.4 mV

Question: What about the TIME [13] of the same compound?
Answer: 0.026 h

Question: For `C=C(C)[C@@H]1CC[C@]2(COC(=O)C[N+](C)(C)C(C)C)CC[C@]3(C)[C@H](CC[C@@H]4[C@@]5(C)CC[C@H](OC(=O)C[N+](C)(C)C(C)C)C(C)(C)[C@@H]5CC[C@]43C)[C@@H]12.[Cl-].[Cl-]`, which inhibition [14] is on record?
Answer: Active

Question: What about the Activity [15] of the same compound?
Answer: 28.8 mV

Question: What about the TIME [16] of the same compound?
Answer: 0.0139 h

Question: What about the TIME [17] of the same compound?
Answer: 0.0144 h

Question: What does the source list for `C=C(C)[C@@H]1CC[C@]2(COC(=O)C(CC)[n+]3ccc(N(C)C)cc3)CC[C@]3(C)[C@H](CC[C@@H]4[C@@]5(C)CC[C@H](OC(=O)C(CC)[n+]6ccc(N(C)C)cc6)C(C)(C)[C@@H]5CC[C@]43C)[C@@H]12` (stereo not given in full)?
Answer: Activity [18]: 198 mV; Activity [19]: 197 mV; Activity [20]: 193 mV; Activity [21]: 190 mV; Activity [22]: 23 mV; TIME [23]: 0.0123 h; inhibition [24]: Active; TIME [25]: 0.0136 h
